Data set [1] deals with Candida albicans. Description: Anti-adherence activity against Candida albicans serotype B assessed as displacement of adhered yeast cells on BECs at 13.8 mM incubated for 90 mins after preincubation of yeast cells with BECs by crystal violet staning based microscopic method relative to PBS control. It is filed as functional, organism-based. The gist of the method:
(§1)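 C. albicans MEN (serotype B, corneal clinical isolate) was grown overnight to stationary phase in YEPD at 30 °C and 200 rpm, washed, and resuspended in PBS at 1 × 10^8 cells per mL. Buccal epithelial cells were scraped from healthy volunteers, washed, and held at 5 × 10^5 per mL. Yeast and BECs (50:1) were co-incubated first. The BECs with adherent yeast were collected on a 30 μm polycarbonate membrane, then re-incubated with compound for 90 min. Yeast on 200 BECs were counted after crystal violet staining. Control 1 was PBS. Control 2 was the PBS-treated count after the second filtration, to account for physical detachment. Three independent occasions; mean ± SEM.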

The subject of data set [2] is Candida albicans. Description: Anti-adherence activity against Candida albicans serotype B assessed as fungal adhesion to human BECs at 13.8 mM co- incubated for 90 mins with yeast cells and BECs by crystal violet staning based microscopic method relative to control. Format: functional. The note with it: 1.5 h. The gist of the method:
(§2)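 Yeast (C. albicans MEN, stationary phase, washed, 1 × 10^8 per mL in PBS) were co-incubated with volunteer BECs at 50:1, with compound present, in 2 mL at 30 °C and 200 rpm for 90 min. Unattached yeast were removed on a 30 μm membrane with two PBS washes. Cells were heat-fixed and stained with crystal violet, and adherent yeast on 200 BECs were counted microscopically. PBS control. Three independent occasions; mean ± SEM.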

For data set [3], the system named is Candida albicans. Description: Anti-adherence activity against Candida albicans serotype B assessed as displacement of adhered yeast cells on BECs at 13.8 mM incubated for 90 mins after preincubation of yeast cells with BECs by crystal violet staning based microscopic method relative to PBS control after second filtration. Format: functional, organism-based. The gist of the method:
as §1

Data set [4] concerns Candida albicans. Description: Anti-adherence activity against Candida albicans serotype B assessed as reduction in fungal adhesion to human BECs at 13.8 mM preincubated with yeast cells for 90 mins followed by twice washout with PBS followed by BECs addition by crystal violet staning based microscopic method relative to control. The note with it: 1.5 h. It is filed as functional. In short, it runs like this:
(§3)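 Pre-treatment (exclusion) format. Stationary-phase C. albicans MEN in PBS were incubated with compound for 90 min, washed twice with PBS, and resuspended in 1 mL PBS. They were then mixed 50:1 with volunteer BECs for 90 min at 30 °C and 200 rpm. After 30 μm membrane filtration and crystal violet staining, yeast attached to 200 BECs were counted. PBS control. Three independent occasions; mean ± SEM.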

Data set [5] can be described thus: Toxicity against Candid albicans serotype B assessed as reduction in fungal growth at 0.0133 to 3.4 mM. The conditions noted are these: candida albicans, 3400 µM; dose 0.0133-3.4 mM.
Data set [6] relates to Candida albicans. Description: Anti-adherence activity against Candida albicans serotype B assessed as reduction in yeast adhesion to human BECs at 13.8 mM preincubated for 90 mins with BECs followed by twice washout with PBS followed by yeast cells addition by crystal violet staning based microscopic method relative to control. The note with it: 1.5 h. It is filed as functional. In short, it runs like this: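 Reverse exclusion format. Buccal epithelial cells were pre-treated with compound at 13.8 mM before exposure to the yeast (C. albicans MEN, stationary phase, in PBS). Adherence was measured by membrane filtration, crystal violet staining, and microscopic counting of yeast on 200 BECs. Three independent occasions; mean ± SEM.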

For data set [7], the system named is Candida albicans. Description: Anti-adherence activity against Candida albicans serotype B assessed as displacement of adhered yeast cells on BECs at 138 uM incubated for 90 mins after preincubation of yeast cells with BECs by crystal violet staning based microscopic method relative to PBS control after second filtration. It is filed as functional, organism-based. The gist of the method:
as §1

The subject of data set [8] is Candida albicans. Description: Anti-adherence activity against Candida albicans serotype B assessed as fungal adhesion to human BECs at 1.38 mM co-incubated for 90 mins with yeast cells and BECs by crystal violet staning based microscopic method relative to control. It is filed as functional. The note with it: 1.5 h. The gist of the method:
as §2

The test system of data set [9] is Candida albicans. Description: Anti-adherence activity against Candida albicans serotype B assessed as fungal adhesion to human BECs at 138 uM co-incubated for 90 mins with yeast cells and BECs by crystal violet staning based microscopic method relative to control. Format: functional. The conditions noted are these: 1.5 h. The gist of the method: as §2
Data set [10] concerns Candida albicans. Description: Anti-adherence activity against Candida albicans serotype B assessed as displacement of adhered yeast cells on human BECs at 138 uM incubated for 90 mins after preincubation of yeast cells with BECs by crystal violet staning based microscopic method relative to PBS control. It is filed as functional, organism-based. The gist of the method: as §1

For data set [11], the system named is Candida albicans. Description: Anti-adherence activity against Candida albicans serotype B assessed as reduction in fungal adhesion to human BECs at 0.138 to 1.38 mM preincubated with yeast cells for 90 mins followed by twice washout with PBS followed by BECs addition by crystal violet staning based microscopic method relative to control. Format: functional. The conditions noted are these: dose mM 0.138-1.38, 1.5 h. In short, it runs like this:
as §3

Some results are limits rather than exact numbers.

With `O=C1[C@@H]2[C@H](C(=O)N1Cc1cn([C@@H]3O[C@H](CO)[C@H](O)[C@H](O)[C@H]3O)nn1)[C@@H]1C=C[C@H]2C1`, the inhibition (usually the drop in the measured response relative to a control, in per cent) was 23% in data set [1] and 7% in data set [3]. In data set [2], the “Fungal adhesion relative to control” value amounted to 83%. For the same molecule, the inhibition at 13800 µM in data set [4] was determined as 43%.
`O=C(NCc1cn([C@@H]2O[C@H](CO)[C@H](O)[C@H](O)[C@H]2O)nn1)[C@@H]1[C@H](C(=O)NCc2cn([C@@H]3O[C@H](CO)[C@H](O)[C@H](O)[C@H]3O)nn2)[C@@H]2C=C[C@H]1C2`: in data set [5], the Activity entry was “Non-Toxic”. The inhibition in [1] was determined as 45%; in data set [3], 34%. In [2], the “Fungal adhesion relative to control” value turned out to be 61%. Moreover, the inhibition at 13800 µM in [4] was 65%.
In the case of `O=c1c(NCc2cn([C@@H]3O[C@H](CO)[C@H](O[C@@H]4O[C@H](CO)[C@H](O)[C@H](O)[C@H]4O)[C@H](O)[C@H]3O)nn2)c(NCc2cn([C@@H]3O[C@H](CO)[C@H](O[C@@H]4O[C@H](CO)[C@H](O)[C@H](O)[C@H]4O)[C@H](O)[C@H]3O)nn2)c1=O`, the values for the inhibition in data set [1] and in data set [3] were 39% and 25%, respectively. Further, in data set [2], the “Fungal adhesion relative to control” value was 64%. In addition, the figures for the inhibition at 13800 µM in [6] and in data set [4] were 15% and 34%, respectively.
Regarding `CCC(=O)Nc1cc(C(=O)NCc2cn([C@@H]3O[C@H](CO)[C@H](O)[C@H](O)[C@H]3O)nn2)cc(C(=O)NCc2cn([C@@H]3O[C@H](CO)[C@H](O)[C@H](O)[C@H]3O)nn2)c1`, the Activity result in [5] was “Non-Toxic”; in data set [8], 74%; in data set [9] it was 65%. In addition, the inhibition amounted to 36% in [7], 56% in [10], 42% in [1] and 31% in data set [3]. The “Fungal adhesion relative to control” value in [2] was found to be 59%. In addition, the inhibition at 13800 µM in data set [6] was found to be 22%; in [4], 42%.
On to `O=C(NCc1cn([C@@H]2O[C@H](CO)[C@H](O)[C@H](O)[C@H]2O)nn1)[C@H]1[C@H](C(=O)NCc2cn([C@@H]3O[C@H](CO)[C@H](O)[C@H](O)[C@H]3O)nn2)[C@H]2C=C[C@@H]1C2`, for which the inhibition worked out at 23% in [1] and 7% in data set [3]. For the same molecule, the “Fungal adhesion relative to control” value in data set [2] turned out to be 62%. Also, in [4], the inhibition at 13800 µM worked out at 46%.
As for `O=c1c(NCc2cn([C@@H]3O[C@H](CO)[C@H](O)[C@H](O)[C@H]3O)nn2)c(NCc2cn([C@@H]3O[C@H](CO)[C@H](O)[C@H](O)[C@H]3O)nn2)c1=O`, the Activity result in data set [5] is listed as “Non-Toxic”. Besides, the “Fungal adhesion relative to control” value in [2] was found to be 83%. Further, the inhibition at 13800 µM in [6] was found to be 12%; in [4], 27%.
For `O=c1c(NCc2cn(CCO[C@@H]3O[C@H](CO)[C@H](O)[C@H](O)[C@H]3O)nn2)c(NCc2cn(CCO[C@@H]3O[C@H](CO)[C@H](O)[C@H](O)[C@H]3O)nn2)c1=O`, the Activity entry in data set [5] is recorded as “Non-Toxic”. The inhibition in data set [1] stood at 35%; in data set [3], 21%. Moreover, in data set [2], the “Fungal adhesion relative to control” value is given as 69%. For the same molecule, the inhibition at 13800 µM in data set [6] came out at 19%; in data set [4] it was 33%.
For the molecule `O=C(NCc1cn([C@@H]2O[C@H](CO)[C@H](O)[C@H](O)[C@H]2O)nn1)c1ccc(C(=O)NCc2cn([C@@H]3O[C@H](CO)[C@H](O)[C@H](O)[C@H]3O)nn2)cc1`, the Activity entry in data set [5] was “Non-Toxic”; in [8], 74%; in data set [9] it was 56%. Further, the values for the inhibition in data set [7] and in [10] were 48% and 63%, respectively. For the same molecule, the “inhibition (INH)” value in [11] is listed as “<=61%”. Besides, the “Fungal adhesion relative to control” value in [2] came to 38%. Further, the inhibition at 13800 µM in data set [4] was found to be 33.5%.

Source of the values: ChEMBL document CHEMBL4699436, “Scaffold diversity for enhanced activity of glycosylated inhibitors of fungal adhesion” (RSC Med Chem, 2020).
